Experimental data: ChEMBL document CHEMBL1134972, “Discovery of a potent and selective COX-2 inhibitor in the alkoxy lactone series with optimized metabolic profile” (Bioorg Med Chem Lett, 2002); call rule not given here

Tests used:
[1] = Half-life in rat; assay type: ADME, organism-based; conditions: in vivo
In short: (§1)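 Rat pharmacokinetics at a 10 mg/kg dose, reporting half-life, Cmax (μM) and bioavailability (%).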

Rattus norvegicus [2] = species on record: Rattus norvegicus; test: Antiinflammatory activity by using Rat hyperalgesia assay; assay type: functional
In short: (§2)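 Rat in vivo models (paw edema, pyresis, hyperalgesia, adjuvant arthritis), with activity expressed as ED50 in mg/kg.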

Rattus norvegicus [3] = species on record: Rattus norvegicus; test: Antiinflammatory activity by using Rat pyresis assay; assay type: functional; in short: as §2
[4] = molecular target: Prostaglandin G/H synthase 1 (Homo sapiens, UniProt P23219); test: In vitro inhibitory potency against Prostaglandin G/H synthase 1 in human whole blood assay; assay type: tissue-based
Prostaglandin G/H synthase 1, sequence (P23219 whole entry): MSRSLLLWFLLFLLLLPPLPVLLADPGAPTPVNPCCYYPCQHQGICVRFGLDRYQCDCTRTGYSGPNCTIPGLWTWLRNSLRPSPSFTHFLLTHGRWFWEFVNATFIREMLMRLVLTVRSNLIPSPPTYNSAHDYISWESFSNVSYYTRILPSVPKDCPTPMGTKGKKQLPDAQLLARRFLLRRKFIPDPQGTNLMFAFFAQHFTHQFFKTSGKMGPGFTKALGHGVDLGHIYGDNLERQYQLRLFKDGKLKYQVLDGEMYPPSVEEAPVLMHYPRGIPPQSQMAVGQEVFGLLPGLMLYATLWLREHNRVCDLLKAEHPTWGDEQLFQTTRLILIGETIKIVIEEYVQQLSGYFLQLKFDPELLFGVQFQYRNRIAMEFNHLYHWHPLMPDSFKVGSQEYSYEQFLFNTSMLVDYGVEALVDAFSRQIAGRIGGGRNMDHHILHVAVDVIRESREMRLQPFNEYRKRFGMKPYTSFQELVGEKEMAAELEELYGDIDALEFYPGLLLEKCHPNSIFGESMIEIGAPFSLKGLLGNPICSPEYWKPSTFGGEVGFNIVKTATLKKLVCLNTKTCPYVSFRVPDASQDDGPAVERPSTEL

Rattus norvegicus [5] = test: Antiinflammatory activity by using Rat paw edema assay; assay type: functional; in short: as §2
[6] = Cmax in rat; assay type: ADME, organism-based; conditions: in vivo; in short: as §1
Rattus norvegicus [7] = species on record: Rattus norvegicus; test: Antiinflammatory activity by using Rat adjuvant arthritis assay; assay type: functional; in short: as §2
[8] = Bioavailability in rat; assay type: ADME, organism-based; conditions: in vivo; in short: as §1
[9] = molecular target: T1, Prostaglandin G/H synthase 2 (Homo sapiens, UniProt P35354); test: In vitro inhibitory potency against Prostaglandin G/H synthase 2 in human whole blood assay; assay type: tissue-based
T1 sequence (P35354 whole entry): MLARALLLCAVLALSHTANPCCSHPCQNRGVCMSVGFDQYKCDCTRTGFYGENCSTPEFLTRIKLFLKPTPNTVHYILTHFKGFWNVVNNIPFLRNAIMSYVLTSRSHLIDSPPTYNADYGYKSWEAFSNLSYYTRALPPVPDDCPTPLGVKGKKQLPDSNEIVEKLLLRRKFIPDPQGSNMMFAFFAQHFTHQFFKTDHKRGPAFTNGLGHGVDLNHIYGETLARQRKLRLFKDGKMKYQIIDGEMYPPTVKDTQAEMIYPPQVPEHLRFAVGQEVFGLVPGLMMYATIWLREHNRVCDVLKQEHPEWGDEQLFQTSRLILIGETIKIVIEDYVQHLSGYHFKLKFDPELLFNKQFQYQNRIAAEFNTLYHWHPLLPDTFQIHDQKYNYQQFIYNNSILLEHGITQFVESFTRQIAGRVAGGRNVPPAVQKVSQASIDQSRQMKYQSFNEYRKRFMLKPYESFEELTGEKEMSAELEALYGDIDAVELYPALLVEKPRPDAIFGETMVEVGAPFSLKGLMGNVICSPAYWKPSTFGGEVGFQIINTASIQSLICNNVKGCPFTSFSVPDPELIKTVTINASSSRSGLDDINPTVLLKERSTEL

Row | SMILES | half-life [1] [h] | ED50 (Rattus norvegicus [2]) [mg/kg] | ED50 (Rattus norvegicus [3]) [mg/kg] | IC50 ([4]; read-out: IC50) [µM] | ED50 (Rattus norvegicus [5]) [mg/kg] | Cmax [6] [µM] | ED50 (Rattus norvegicus [7]) [mg/kg] | IC50 [4] | bioavailability [8] [%] | IC50 [9] [µM]
1 | CC(C)OC1=C(c2ccc(S(C)(=O)=O)cc2)C(C)(C)OC1=O | 7.1 | 0.8 | 0.3 | > 100 | 0.8 | 15 | 0.3 |  |  | 
2 | CC(C)OC1=C(c2ccc(S(C)(=O)=O)cc2)C(C)(CC(F)(F)F)OC1=O (stereo not given) |  |  |  |  |  |  |  | Not Active |  | 
3 | CC[C@]1(C)OC(=O)C(OC(C)C)=C1c1ccc(S(C)(=O)=O)cc1 | 2 | 0.7 | 0.7 | > 86 | 1.2 | 1.7 | 3.3 |  | 100 | 0.4
4 | CC[C@@]1(C)OC(=O)C(OC(C)C)=C1c1ccc(S(C)(=O)=O)cc1 (single isomer, unassigned) | < 2 |  | 4.9 | > 100 | 4.5 |  |  |  |  | 0.5
5 | COc1ccc2c(c1)c(CC(=O)O)c(C)n2C(=O)c1ccc(Cl)cc1 [INDOMETHACIN] |  | 1.4 | 1 |  | 2 |  | 0.2 |  |  | 
6 | CS(=O)(=O)c1ccc(C2=C(c3ccccc3)C(=O)OC2)cc1 [ROFECOXIB] |  | 1 | 0.2 |  | 1.5 |  | 0.8 |  |  | 
